Assay results from ChEMBL document CHEMBL4359902, “Development of novel chromeno[4,3-c]pyrazol-4(2H)-one derivates bearing sulfonylpiperazine as antitumor inhibitors targeting PI3Kα” (Eur J Med Chem, 2019).
pIC50: −log10 of the molar value.

Legend:
[1] = system: HL-60; assay: Antiproliferative activity against human HL60 cells assessed as reduction in cell viability after 48 hrs by MTT assay; type: functional, cell-based; conditions: HL-60, 48 h
[2] = target: Phosphatidylinositol 4,5-bisphosphate 3-kinase catalytic subunit beta isoform (Homo sapiens, UniProt P42338); assay: Inhibition of PI3Kbeta (unknown origin) using diC8-PI(4,5)P2 as substrate incubated for 3 hrs in presence of ATP by fluorescence polarization assay
Phosphatidylinositol 4,5-bisphosphate 3-kinase catalytic subunit beta isoform, sequence (P42338 whole entry, canonical isoform): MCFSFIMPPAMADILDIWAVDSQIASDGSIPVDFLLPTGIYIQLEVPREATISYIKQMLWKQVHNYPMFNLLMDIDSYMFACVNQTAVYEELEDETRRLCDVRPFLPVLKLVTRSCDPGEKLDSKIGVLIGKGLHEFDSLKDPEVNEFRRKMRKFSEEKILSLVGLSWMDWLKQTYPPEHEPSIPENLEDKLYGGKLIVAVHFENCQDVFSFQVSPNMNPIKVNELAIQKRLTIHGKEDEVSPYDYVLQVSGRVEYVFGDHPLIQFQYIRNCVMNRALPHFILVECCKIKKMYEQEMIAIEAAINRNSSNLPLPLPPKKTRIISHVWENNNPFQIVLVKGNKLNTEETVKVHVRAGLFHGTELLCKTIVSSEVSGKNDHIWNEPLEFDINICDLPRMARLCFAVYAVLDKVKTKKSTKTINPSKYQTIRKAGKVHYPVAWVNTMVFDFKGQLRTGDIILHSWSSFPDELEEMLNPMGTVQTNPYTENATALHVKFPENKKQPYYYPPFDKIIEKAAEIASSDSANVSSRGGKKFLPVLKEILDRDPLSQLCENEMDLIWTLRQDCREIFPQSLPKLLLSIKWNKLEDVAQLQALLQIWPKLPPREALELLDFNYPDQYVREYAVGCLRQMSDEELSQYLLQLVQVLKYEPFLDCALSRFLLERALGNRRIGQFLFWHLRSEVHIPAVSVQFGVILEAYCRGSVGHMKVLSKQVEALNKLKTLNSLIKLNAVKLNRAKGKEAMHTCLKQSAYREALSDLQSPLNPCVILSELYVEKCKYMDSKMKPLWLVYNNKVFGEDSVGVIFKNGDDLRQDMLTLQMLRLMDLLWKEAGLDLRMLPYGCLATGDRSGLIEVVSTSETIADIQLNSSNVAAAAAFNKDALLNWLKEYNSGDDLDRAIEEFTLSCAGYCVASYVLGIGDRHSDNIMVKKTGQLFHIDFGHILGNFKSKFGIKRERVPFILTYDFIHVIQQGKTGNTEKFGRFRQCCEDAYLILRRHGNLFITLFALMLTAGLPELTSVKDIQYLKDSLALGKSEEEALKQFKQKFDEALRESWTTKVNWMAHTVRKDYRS
How it was run: (§1)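 Fluorescence polarization competition assay, 10 μL reactions at pH 7: 2.5 mM MgCl₂, 5 mM HEPES, ATP, 10 mM DTT, 50 ng PI3K isoform, diC8-PI(4,5)P2 substrate. After 3 h at room temperature, reactions were chelator-quenched. Phosphoinositide binding protein and fluorophore-labelled tracer were added, then 1 h dark equilibration and polarization read.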

[3] = target: Serine/threonine-protein kinase mTOR (Homo sapiens, UniProt P42345); assay: Inhibition of mTOR (unknown origin)
[4] = system: A549; assay: Antiproliferative activity against human A549 cells assessed as reduction in cell viability after 48 hrs by MTT assay; type: functional, cell-based; conditions: A549, 48 h
[5] = target: T1, Phosphatidylinositol 4,5-bisphosphate 3-kinase catalytic subunit delta isoform (Homo sapiens, UniProt O00329); assay: Inhibition of PI3Kdelta (unknown origin) using diC8-PI(4,5)P2 as substrate incubated for 3 hrs in presence of ATP by fluorescence polarization assay; how it was run: as §1
T1 sequence (O00329 whole entry): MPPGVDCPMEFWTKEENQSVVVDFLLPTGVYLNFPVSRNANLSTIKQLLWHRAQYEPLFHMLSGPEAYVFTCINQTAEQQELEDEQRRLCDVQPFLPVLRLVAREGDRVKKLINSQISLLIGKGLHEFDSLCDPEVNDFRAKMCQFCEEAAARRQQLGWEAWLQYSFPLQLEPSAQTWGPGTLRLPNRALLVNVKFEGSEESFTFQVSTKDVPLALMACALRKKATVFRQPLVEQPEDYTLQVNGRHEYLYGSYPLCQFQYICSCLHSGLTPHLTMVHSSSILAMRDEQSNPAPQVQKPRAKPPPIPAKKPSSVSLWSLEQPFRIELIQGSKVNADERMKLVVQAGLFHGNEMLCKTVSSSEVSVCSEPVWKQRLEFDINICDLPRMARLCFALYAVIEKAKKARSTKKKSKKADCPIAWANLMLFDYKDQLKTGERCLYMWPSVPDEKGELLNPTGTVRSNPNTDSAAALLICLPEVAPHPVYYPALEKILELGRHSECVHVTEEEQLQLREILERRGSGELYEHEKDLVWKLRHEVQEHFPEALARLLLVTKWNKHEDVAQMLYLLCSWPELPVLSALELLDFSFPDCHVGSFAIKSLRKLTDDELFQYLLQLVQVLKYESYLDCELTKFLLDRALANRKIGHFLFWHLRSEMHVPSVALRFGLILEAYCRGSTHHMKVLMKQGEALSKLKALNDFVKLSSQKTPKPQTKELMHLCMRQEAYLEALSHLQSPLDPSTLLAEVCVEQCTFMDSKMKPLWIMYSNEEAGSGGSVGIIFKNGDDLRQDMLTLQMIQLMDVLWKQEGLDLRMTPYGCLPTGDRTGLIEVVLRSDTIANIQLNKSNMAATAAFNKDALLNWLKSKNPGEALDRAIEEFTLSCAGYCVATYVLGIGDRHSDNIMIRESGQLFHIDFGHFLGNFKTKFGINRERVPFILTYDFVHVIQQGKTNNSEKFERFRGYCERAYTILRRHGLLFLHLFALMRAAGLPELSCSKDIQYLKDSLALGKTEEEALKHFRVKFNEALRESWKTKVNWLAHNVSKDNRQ

[6] = target: Phosphatidylinositol 4,5-bisphosphate 3-kinase catalytic subunit alpha isoform (Homo sapiens, UniProt P42336); assay: Inhibition of PI3Kalpha (unknown origin) using diC8-PI(4,5)P2 as substrate incubated for 3 hrs in presence of ATP by fluorescence polarization assay; how it was run: as §1
Phosphatidylinositol 4,5-bisphosphate 3-kinase catalytic subunit alpha isoform, sequence (P42336 whole entry, canonical isoform): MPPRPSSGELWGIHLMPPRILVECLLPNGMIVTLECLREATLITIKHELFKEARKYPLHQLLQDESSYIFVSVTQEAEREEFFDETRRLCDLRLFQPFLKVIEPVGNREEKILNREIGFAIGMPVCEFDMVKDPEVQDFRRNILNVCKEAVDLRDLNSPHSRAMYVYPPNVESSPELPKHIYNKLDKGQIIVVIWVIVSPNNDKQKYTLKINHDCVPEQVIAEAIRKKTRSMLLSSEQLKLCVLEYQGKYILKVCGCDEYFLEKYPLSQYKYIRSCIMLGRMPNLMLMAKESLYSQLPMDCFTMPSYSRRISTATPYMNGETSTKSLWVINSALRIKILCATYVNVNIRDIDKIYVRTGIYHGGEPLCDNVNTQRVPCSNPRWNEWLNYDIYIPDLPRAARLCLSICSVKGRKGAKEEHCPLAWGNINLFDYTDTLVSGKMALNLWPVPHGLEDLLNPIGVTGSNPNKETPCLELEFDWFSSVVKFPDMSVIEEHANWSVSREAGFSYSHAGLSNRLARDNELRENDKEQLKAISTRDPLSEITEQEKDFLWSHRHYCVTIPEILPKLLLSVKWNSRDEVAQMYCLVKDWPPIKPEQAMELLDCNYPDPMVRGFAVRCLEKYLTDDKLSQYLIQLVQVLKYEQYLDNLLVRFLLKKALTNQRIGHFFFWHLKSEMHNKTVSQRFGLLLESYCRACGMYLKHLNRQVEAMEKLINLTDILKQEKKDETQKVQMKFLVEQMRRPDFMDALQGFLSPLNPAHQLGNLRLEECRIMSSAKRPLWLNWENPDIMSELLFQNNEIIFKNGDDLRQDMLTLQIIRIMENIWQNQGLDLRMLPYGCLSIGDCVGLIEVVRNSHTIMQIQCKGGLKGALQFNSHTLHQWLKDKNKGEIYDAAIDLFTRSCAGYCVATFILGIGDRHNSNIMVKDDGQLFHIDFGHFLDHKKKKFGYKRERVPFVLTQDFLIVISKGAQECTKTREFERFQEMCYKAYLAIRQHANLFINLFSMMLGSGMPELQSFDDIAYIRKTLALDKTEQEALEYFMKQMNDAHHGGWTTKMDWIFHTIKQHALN

[7] = target: Phosphatidylinositol 4,5-bisphosphate 3-kinase catalytic subunit gamma isoform (Homo sapiens, UniProt P48736); assay: Inhibition of PI3Kgamma (unknown origin) using diC8-PI(4,5)P2 as substrate incubated for 3 hrs in presence of ATP by fluorescence polarization assay; how it was run: as §1
Phosphatidylinositol 4,5-bisphosphate 3-kinase catalytic subunit gamma isoform, sequence (P48736 whole entry, canonical isoform): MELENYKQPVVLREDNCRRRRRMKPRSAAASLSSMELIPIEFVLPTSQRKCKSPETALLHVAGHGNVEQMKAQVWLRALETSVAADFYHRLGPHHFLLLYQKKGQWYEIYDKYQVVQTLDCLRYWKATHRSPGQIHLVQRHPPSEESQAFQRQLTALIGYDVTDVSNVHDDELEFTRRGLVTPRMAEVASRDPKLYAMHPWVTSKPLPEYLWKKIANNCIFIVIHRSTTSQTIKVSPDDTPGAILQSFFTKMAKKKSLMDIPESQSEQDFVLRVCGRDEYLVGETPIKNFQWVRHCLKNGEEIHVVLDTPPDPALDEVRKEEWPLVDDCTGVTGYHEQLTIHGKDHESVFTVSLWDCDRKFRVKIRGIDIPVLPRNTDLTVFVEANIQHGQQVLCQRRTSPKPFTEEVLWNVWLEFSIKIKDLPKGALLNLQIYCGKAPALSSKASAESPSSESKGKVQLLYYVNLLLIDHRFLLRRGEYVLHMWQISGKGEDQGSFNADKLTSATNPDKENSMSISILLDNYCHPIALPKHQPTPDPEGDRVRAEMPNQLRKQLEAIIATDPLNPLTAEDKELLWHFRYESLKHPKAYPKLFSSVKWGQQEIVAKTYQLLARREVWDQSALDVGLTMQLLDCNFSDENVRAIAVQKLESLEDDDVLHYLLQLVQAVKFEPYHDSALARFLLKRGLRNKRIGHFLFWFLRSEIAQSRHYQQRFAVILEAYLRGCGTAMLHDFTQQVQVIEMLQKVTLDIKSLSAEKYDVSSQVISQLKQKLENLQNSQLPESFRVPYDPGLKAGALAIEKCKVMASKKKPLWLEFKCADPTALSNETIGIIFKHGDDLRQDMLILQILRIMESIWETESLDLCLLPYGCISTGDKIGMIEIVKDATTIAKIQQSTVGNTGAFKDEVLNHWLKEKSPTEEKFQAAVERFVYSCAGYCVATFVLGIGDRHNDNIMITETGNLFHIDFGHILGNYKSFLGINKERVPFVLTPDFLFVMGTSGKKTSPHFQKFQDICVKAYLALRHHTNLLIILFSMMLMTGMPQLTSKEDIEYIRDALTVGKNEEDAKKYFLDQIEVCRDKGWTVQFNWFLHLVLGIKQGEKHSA

[8] = Cytotoxicity against human 293T cells; type: cell-based; conditions: HEK-293T cells
[9] = system: Huh-7; assay: Antiproliferative activity against human HuH7 cells assessed as reduction in cell viability after 48 hrs by MTT assay; type: functional, cell-based; conditions: Huh-7, 48 h
[10] = system: HCT-116; assay: Antiproliferative activity against human HCT116 cells assessed as reduction in cell viability after 48 hrs by MTT assay; type: functional, cell-based; conditions: HCT-116, 48 h

For `O=c1oc2ccccc2c2nn(CN3CCN(S(=O)(=O)c4ccc(F)cc4)CC3)cc12`, the pIC50 [1] was 5.20, the pIC50 [2] was < 5.00 and the pIC50 [3] was 5.04. For the same molecule, the pIC50 [4] was 5.29, the pIC50 [5] was 5.01 and the pIC50 [6] was 5.05. For the same molecule, the pIC50 [7] was 5.12, the CC50 [8] was 298 µM and the pIC50 [9] was 5.19. For the same molecule, the pIC50 [10] was 5.61.
Molecule `O=c1oc2ccccc2c2nn(CN3CCN(S(=O)(=O)c4ccc(C(F)(F)F)cc4)CC3)cc12` has a pIC50 [1] of 5.96, a pIC50 [2] of 5.24 and a pIC50 [3] of 5.09. It also gave a pIC50 [4] of 5.94, a pIC50 [5] of 5.12 and a pIC50 [6] of 5.42. The pIC50 [7] was 5.64, the CC50 [8] was 335 µM and the pIC50 [9] was 5.63. For the same molecule, the pIC50 [10] was 6.08.
With `O=c1oc2ccccc2c2nn(CN3CCN(S(=O)(=O)c4ccc(Cl)cc4)CC3)cc12` the pIC50 [1] was 6.19, the pIC50 [2] was 5.66 and the pIC50 [3] was < 5.00. For the same molecule, the pIC50 [4] was 5.92, the pIC50 [5] was 5.33 and the pIC50 [6] was 5.81. The pIC50 [7] was 5.58, the CC50 [8] was 278 µM and the pIC50 [9] was 5.79. It also gave a pIC50 [10] of 6.09.
In the case of `CS(=O)(=O)N1CCN(Cn2cc3c(=O)oc4ccccc4c3n2)CC1`, the pIC50 [1] was < 4.00, the pIC50 [4] was < 4.00 and the pIC50 [9] was 4.01. For the same molecule, the pIC50 [10] was < 4.00.
With `CC(C)(C)c1ccc(S(=O)(=O)N2CCN(Cn3cc4c(=O)oc5ccccc5c4n3)CC2)cc1` the pIC50 [1] was 6.08, the pIC50 [2] was 5.58 and the pIC50 [3] was < 5.00. It also gave a pIC50 [4] of 6.13, a pIC50 [5] of 6.12 and a pIC50 [6] of 6.02. The pIC50 [7] was 5.88, the CC50 [8] was 231 µM and the pIC50 [9] was 6.05. It also gave a pIC50 [10] of 6.33.
In the case of `CCS(=O)(=O)N1CCN(Cn2cc3c(=O)oc4ccccc4c3n2)CC1`, the pIC50 [1] was < 4.00, the pIC50 [4] was < 4.00 and the pIC50 [9] was < 4.00. The pIC50 [10] was < 4.00.
Molecule `CCCS(=O)(=O)N1CCN(Cn2cc3c(=O)oc4ccccc4c3n2)CC1` has a pIC50 [1] of 4.05, a pIC50 [4] of 4.10 and a pIC50 [9] of 4.06. For the same molecule, the pIC50 [10] was 4.24.
Work on `Cn1c(=O)n(-c2ccc(C(C)(C)C#N)cc2)c2c3cc(-c4cnc5ccccc5c4)ccc3ncc21` [DACTOLISIB] yielded a pIC50 [1] of 6.04, a pIC50 [4] of 6.42 and a pIC50 [9] of 6.28. The pIC50 [10] was 6.62.
In the case of `Cc1ccc(S(=O)(=O)N2CCN(Cn3cc4c(=O)oc5ccccc5c4n3)CC2)cc1`, the pIC50 [1] was 4.77, the pIC50 [4] was 4.67 and the pIC50 [9] was 4.54. For the same molecule, the pIC50 [10] was 4.96.
Molecule `COc1ccc(S(=O)(=O)N2CCN(Cn3cc4c(=O)oc5ccccc5c4n3)CC2)cc1` has a pIC50 [1] of 4.61, a pIC50 [4] of 4.56 and a pIC50 [9] of 4.47. It also gave a pIC50 [10] of 4.92.
With `O=c1oc2ccccc2c2nn(CN3CCN(S(=O)(=O)c4cccc([N+](=O)[O-])c4)CC3)cc12` the pIC50 [1] was 5.70, the pIC50 [2] was < 5.00 and the pIC50 [3] was < 5.00. The pIC50 [4] was 5.44, the pIC50 [5] was < 5.00 and the pIC50 [6] was 5.21. For the same molecule, the pIC50 [7] was 5.03, the CC50 [8] was 412 µM and the pIC50 [9] was 5.44. The pIC50 [10] was 5.89.
For `O=c1oc2ccccc2c2nn(CN3CCN(S(=O)(=O)c4ccc([N+](=O)[O-])cc4)CC3)cc12`, the pIC50 [1] was 5.57, the pIC50 [2] was 5.38 and the pIC50 [3] was < 5.00. For the same molecule, the pIC50 [4] was 5.68, the pIC50 [5] was 5.26 and the pIC50 [6] was 5.58. It also gave a pIC50 [7] of 5.40, a CC50 [8] of 347 µM and a pIC50 [9] of 5.55. It also gave a pIC50 [10] of 6.04.
